# Screens from PubChem.
# GalR3 antagonist: GalR3 antagonists in HEK293 cells, primary screen, cell-based, fluorescence readout. inhibition, % at 3 µM. hit rate 0.44% among 360,000. Galanin receptor type 3 (Homo sapiens), O60755. HEK293 GalR3-CNG cAMP membrane potential fluorescence; galR3 body fused to GalR1 C-terminus;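 active = inhibition above the screen-wide average plus 3 SD, cut at about 13% in these data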;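 note: forskolin and galanin both at EC90 stimulate the cells; cAMP rise reported by CNG channel membrane potential dye signal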
# Target sequence (O60755 1-299 limits assumed): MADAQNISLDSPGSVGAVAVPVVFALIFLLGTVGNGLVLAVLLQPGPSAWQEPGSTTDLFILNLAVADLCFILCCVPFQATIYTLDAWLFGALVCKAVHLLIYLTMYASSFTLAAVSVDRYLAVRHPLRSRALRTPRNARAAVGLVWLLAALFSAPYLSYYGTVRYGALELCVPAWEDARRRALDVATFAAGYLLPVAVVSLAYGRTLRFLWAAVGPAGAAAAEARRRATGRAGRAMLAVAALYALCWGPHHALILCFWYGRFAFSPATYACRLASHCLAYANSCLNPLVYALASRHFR
# GPR7 antag: GPR7 receptor antagonists, primary screen, cell-based, fluorescence, single concentration; hit rate 1.1% among 290,000; GPR7-expressing cells, fluorescence antagonist assay; Neuropeptides B/W receptor type 1 (Homo sapiens), P48145; inhibition, % at 4.4 µM; in the data active = inhibition above about 16%, passing the limit was not always enough;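 note: cells stimulated with the agonist NPW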
# OX1R antag-1: OX1R (HCRTR1) antagonists, primary screen, fluorescence, CHO/OX1R cells, Fluo-8 calcium, orexin A | Orexin/Hypocretin receptor type 1 (Homo sapiens), O43613 | Fluo-8 calcium fluorescence | inhibition, % at 5 µM | hit rate 0.43% among 330,000;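 active = inhibition above its plate's threshold, mean inhibition of all tested compounds on the plate plus 3 SD, cut at about 37% in these data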
# CHO parental Ca: ATP-evoked calcium signal inhibitors, parental CHO, primary screen, counter-screen for OX1R antagonist project, cell-based, fluorescence, Fluo-8 calcium dye. parental CHO-K1, ATP-induced calcium, Fluo-8 fluorescence. inhibition, % at 5.6 µM. hit rate 0.63% among 330,000;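 active = inhibition above that plate's mean sample inhibition plus 3 SD, cut at about 26% in these data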
#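 Assay system: untransfected parental CHO cell line. Also added: ATP agonist challenge. Dosing: one dose, 5.6 µM nominal. Measured by: Fluo-8 fluorescence. Read-out: % inhibition. Benchmarks: ATP wells versus no-ATP DMSO wells. Repeats: no replicates.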
# OX1R antag-2: antagonists of human orexin 1 receptor (OX1R) | Orexin/Hypocretin receptor type 1 (Homo sapiens), O43613 | OX1R-expressing cells, FRET antagonist read-out | inhibition, % at 6.6 µM | hit rate 1.8% among 330,000; in the data active = inhibition mostly above about 38%, no sharp cut-off; inactive = mostly below about 40%
# Hits are given with their value; – = inactive; · = no result shown. An excerpt weighted towards active compounds, which were near 3.1% of everything screened.
SMILES,GalR3 antagonist,GPR7 antag,OX1R antag-1,CHO parental Ca,OX1R antag-2
O=C(OCC(=O)N1CCCC1=O)c1cccc([N+](=O)[O-])c1,–,–,–,–,48
Cc1c(NC(=O)C2CCCN2S(=O)(=O)c2cccc3nsnc23)cccc1C(=O)O (stereo not given),–,–,–,–,48.2
COc1ccccc1OCCNC(=O)CN(c1cccc(C)c1)S(=O)(=O)c1ccccc1,–,–,–,–,72
O=C(CSc1ccc(F)cc1)NC(=O)c1ccccc1,–,·,·,·,·
C/C(=N\NC(=O)COc1cccc(Br)c1)c1ccc2c(c1)OCCO2,–,·,–,–,–
O=S(=O)(Nc1cccc2ncccc12)c1cccs1,·,–,–,40.1,–
COc1ccc(OC)c(NC(=O)c2ccc(-c3cccs3)cc2)c1,–,–,–,–,55
O=C(Cc1ccccc1[N+](=O)[O-])OCC(=O)c1c[nH]c2ccccc12,–,·,–,–,–
COc1ccc(/C=N/Nc2nnc(C)n2N)cc1OC,–,–,–,–,–
CCCCCCC[C@@H](C/C=C/CCC(=O)N(C)C/C(=C/Cl)C/C(=C\C(=O)N1C[C@H](O)CC1=O)OC)OC,–,·,–,41.2,–
CCCCN(C=O)c1c(CC)nc2ccc(C(=O)NCc3cccs3)cn12,–,·,·,·,·
COc1cccc(-c2nn(-c3ccc(C)cc3)cc2C(=O)N2CCc3cc(OC)c(OC)cc3C2)c1,–,·,–,–,46
Cc1ccc2n(n1)c(=O)c(Cc1ccccc1)c([O-])[n+]2-c1ccccc1,–,–,–,–,48.1
CCN1/C(=C/C(=O)c2ccco2)Sc2ccccc21,–,–,–,–,–
COC(=O)c1ccc(Oc2nc(Nc3ccc(C)c(C)c3)nc(N(C)C)n2)cc1,–,–,–,–,38.5
O=C(NC(=S)N1CCN(c2ccc([N+](=O)[O-])cc2)CC1)c1ccc(F)cc1,–,–,–,–,56
COc1ccc(C)cc1NC(=O)CSc1nnc2ccc(-c3ccncc3)nn12,–,·,–,–,–
Cc1sc2ncnc(NCc3ccccc3)c2c1C,–,–,–,35,–
Cc1ccc(O)c(N=Nc2nccs2)c1,–,·,–,–,–
CCCCCCC[C@@H](C/C=C/CCC(=O)N(C)C/C(=C/Cl)C/C(=C\C(=O)N1CC(OC)=CC1=O)OC)OC,–,·,57.1,–,41.8
COc1ccc(-c2nc3ncccc3o2)cc1NC(=O)c1cccs1,–,–,–,–,–
O=C(/C=C/c1ccc([N+](=O)[O-])cc1)OCC(=O)N1CCCCCC1,–,·,–,–,–
O=C(Nc1ccc([N+](=O)[O-])cc1)Nc1nc(-c2ccc(Cl)s2)cs1,–,–,–,57.2,–
CN(C)C(/C=C/Nc1ccc([N+](=O)[O-])cc1)=C(C#N)C#N,–,–,–,–,58
O=C(Nc1nc(-c2ccccc2)cs1)c1ccc(N2CCOCC2)c([N+](=O)[O-])c1,·,–,–,41,80
O=C(c1cc(N2C(=O)C3C4CCC(C4)C3C2=O)ccc1Cl)N1CCN(c2ccc(F)cc2)CC1 (stereo not given),–,–,–,–,–
O=C(NC(N1CCOCC1)C(Cl)(Cl)Cl)c1cc([N+](=O)[O-])cc([N+](=O)[O-])c1 (stereo not given),–,–,–,–,72.7
O=C(Cc1ccccc1)Nc1cc([N+](=O)[O-])ccc1N1CCOCC1,–,–,–,–,–
Cc1c(C(=O)Nc2ccncc2)sc2nc(-c3ccc(F)cc3)cn12,·,–,–,77,–
